Rows were chosen to be rich in hits. Some 1.8% of all compounds tested hit in one or more screens of this group.
C2C12 statin: suppression of simvastatin myotoxicity; C2C12 myotubes + simvastatin, ATP luminescence, 48 h; scaled: DMSO 0, geranylgeraniol control 100; rescue of ATP level, % at 7.49 µM; actives 0.78% (n = 330,000); AID 602340;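 active means mean ATP rescue above about 67%, or every replicate alone reaching that limit, limit read from the data, passing the limit was not always enough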;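 further: myotubes were challenged with 10 µM simvastatin during compound exposure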
Efflux pump mplx: antifungal efflux pump inhibition, Nile Red retention; S. cerevisiae Candida pump triplex; actives 0.44% (n = 330,000); inhibition, % at 10 µM;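 active means plate passing quality check with inhibition over a set limit, or well fluorescence over plate mean plus 4 SD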;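 further: Nile Red retained in pooled yeast measured as flow cytometry median fluorescence; 0% = buffer negative control and 100% = Enniatin B positive control; higher means more Nile Red kept so more efflux inhibition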
Cneo AK release: Cryptococcus neoformans lysis via adenylate kinase release | C. neoformans lysis, adenylate kinase release luminescence, 4 h; normalised: neutral wells 0, clomiphene wells 100 | lysis activity, % at 15 µM | actives 0.2% (n = 360,000) | AID 651654;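 active means mean lysis activity across replicates of at least 80%, whatever share of replicates individually reach that level; inactive means mean lysis activity below 80%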
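Test system: log-phase Cryptococcus neoformans yeast cells. Input: 5 × 10^6 yeast cells/mL. Medium: fresh YPD growth medium. Doses: single dose. Incubation: static 4 h at 37 °C with compound, 1 h detection. Measured by: luminescent adenylate kinase detection reagent. Read-out: signal increase indicating cell lysis. Benchmarks: Clomiphene.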
Mot1-301 SUMO: inhibitors of SUMOylation pathway: yeast Mot1-301 growth rescue | actives 1% (n = 320,000) | AID 2716 | growth rescue, % at 18.8 µM | S. cerevisiae Mot1-301 growth rescue, ATP luminescence, 38.5C; percent above DMSO median, 100 means doubled;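 active means every valid replicate shows activation above 250% relative to neutral control wells; inactive means the rest, any valid replicate at or below 250%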;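 further: OY570 slx delta 5 strain wells were the positive control but not used for scaling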
* marks the source's active call; other numbers are inactive results; . = not tested or not shown.

SMILES	C2C12 statin	Efflux pump mplx	Cneo AK release	Mot1-301 SUMO
Cc1oc2ccc(OCc3ccc(Cl)cc3)cc2c1C(=O)O	5.1	-0.1	2.1	-5.4
CN1C(=O)c2cc(NS(C)(=O)=O)ccc2OC[C@@H]2O[C@H](CC(=O)O)CC[C@H]21	23.5	.	-2.6	.
CCOc1ccc(CCNC(=O)c2nn(C)c3c2CS(=O)(=O)c2ccccc2-3)cc1OCC	-28.6	0.0	0.7	-8.0
CCn1c(C)c(C(C)=O)c(N2CCC(C(N)=O)CC2)nc1=S	5.2	0.0	1.4	-13.1
C[C@H]1CN([C@@H](C)CO)C(=O)c2cccc(NC(=O)Nc3ccccc3)c2O[C@H]1CN(C)S(=O)(=O)c1ccccc1	30.1	.	-0.6	.
C[C@@H]1CN([C@H](C)CO)C(=O)c2cc(NC(=O)Nc3ccc(C(F)(F)F)cc3)ccc2O[C@H]1CN(C)Cc1ccc(-c2ccccc2)cc1	.	.	-3.3	.
COc1ccccc1CNc1ccc(Br)cn1	0.1	0.1	0.4	139.3
O=C(CSc1nnc(COc2ccccc2)n1Cc1ccco1)c1ccc(F)cc1	3.4	-0.1	1.3	-2.2
CCCC1COC(Cn2cncn2)(c2ccc(C)cc2)O1 (stereo not given)	7.5	0.0	-1.3	281.1*
O=S(=O)(c1cccs1)N1CN(Cc2ccco2)c2nc3ccccc3nc21	18.7	0.7*	3.1	38.4
Nc1nonc1C(=O)N/N=C/c1ccc(-c2cccc([N+](=O)[O-])c2)o1	175.5*	0.0	-0.6	1.3
N#Cc1ccc(-c2nnnn2-c2ccc3c(c2)OCO3)cc1	106.7*	0.0	6.2	-0.2
COC(=O)C(C)Sc1nc2c(cnn2-c2ccc(C)cc2)c(=O)[nH]1 (stereo not given)	106.3*	-0.1	2.8	-9.7
O=C(c1cc(-c2ccc(Cl)cc2Cl)on1)N1CCCC1	15.5	0.1	-2.8	-0.9
CC(=O)NC(c1cccs1)c1cc([N+](=O)[O-])c2cccnc2c1O (stereo not given)	.	-0.2	.	17.6
CC(=O)N1c2ccc(S(=O)(=O)NCCC(=O)NCCc3ccc(C)cc3)cc2CC1C (stereo not given)	109.1*	0.0	-2.0	251.3
CC(C)NC(=O)NC(=O)CSc1nnc(COc2ccccc2Cl)o1	.	-0.1	.	-2.9
CCCNC(=O)Nc1ccc2c(c1)C(=O)N(C)C[C@@H](OC)[C@H](C)CN(C(=O)C1CCCCC1)[C@@H](C)CO2	6.8	.	-3.3	.
CC(=NCCCn1ccnc1)c1c(C)[nH]n(-c2ccc([N+](=O)[O-])cc2)c1=O	0.2	-0.1	-2.2	-6.4
CCOC(=O)CSc1nnc(NCC(=O)OC)c(=O)[nH]1	1.8	0.0	2.6	29.2
C[C@H]1CCCCO[C@@H](CN(C)C(=O)c2ccccc2)[C@@H](C)CN([C@@H](C)CO)C(=O)c2cc(NC(=O)c3ccncc3)ccc2O1	-16.5	.	85.7*	.
Cc1ccc(CC2CC(=O)N(CCc3ccc4c(c3)OCO4)C2=O)cc1 (stereo not given)	147.3*	0.1	0.7	-9.8
COc1cc(C)c(C(C)C)cc1S(=O)(=O)NCCCn1ccnc1	114.2*	0.1	-1.7	204.4
N#Cc1c(-c2ccc(Cl)cc2)cc(-c2cccs2)nc1SCC(=O)O	.	0.2	.	2.2
O=C(Nc1ccccc1)c1cccc(N2C(=O)CCC2=O)c1	96.6*	-0.1	3.8	-2.3
SMILES	C2C12 statin	Efflux pump mplx	Cneo AK release	Mot1-301 SUMO
COc1ccc(CN(C)C[C@H]2Oc3c(NS(=O)(=O)c4cn(C)cn4)cccc3C(=O)N([C@H](C)CO)C[C@@H]2C)cc1	57.1	.	-0.4	.
N#Cc1nccnc1S(=O)(=O)c1cccs1	.	0.1	.	361.3*
CN1C(=O)c2cccc3c(S(=O)(=O)NCc4ccco4)ccc1c23	109.7*	-0.1	-2.8	4.2
C[C@@H]1CN([C@@H](C)CO)C(=O)c2cc(NC(=O)Nc3ccccc3)ccc2O[C@@H]1CN(C)C(=O)Nc1cccc2ccccc12	-40.9	.	108.2*	.
O=c1c2ccccc2[nH]c(=S)n1CCN1CCCC1	9.5	0.0	-0.3	0.8
CO[C@@H]1CN(C)C(=O)c2ccc(NS(=O)(=O)c3ccc(Oc4ccccc4)cc3)cc2OC[C@H](C)NC[C@H]1C	0.3	.	98.9*	.
CC1CCCCN1S(=O)(=O)c1ccc(C(=O)Nc2sccc2C(N)=O)cc1 (stereo not given)	108.7*	0.4	-2.5	-8.3
C[C@H](CO)N1C[C@H](C)[C@H](CN(C)S(=O)(=O)c2ccc(C#N)cc2)Oc2ncc(-c3cc4ccccc4o3)cc2C1=O	94.9*	.	-1.7	.
C[C@@H]1CCCCO[C@H](CN(C)Cc2ccc(Cl)c(Cl)c2)[C@@H](C)CN([C@H](C)CO)C(=O)c2cc(NS(=O)(=O)c3cccs3)ccc2O1	.	.	-0.3	.
Cc1cccc(NC(=O)CSc2nc3[nH]c(=O)cc(O)c3s2)c1	1.2	0.2	0.7	33.8
Cc1cc(C(=O)Nc2ccccc2C(=O)O)ccc1NC(=O)COc1cccc(C)c1C	2.5	-2.8	-2.0	-10.1
Cc1cccc(-c2noc(Cc3ccc(Cl)cc3)n2)c1	121.0*	0.3	-2.4	225.3
CC(C)NCC(=O)C12CC3CC(CC(C3)C1)C2	21.8	0.0	0.0	-2.2
C/C=C/Cn1c(SCc2ccccc2)nc2c1c(=O)[nH]c(=O)n2C	116.5*	0.3	1.1	21.3
Cc1cc(C(=O)NNc2c(Cl)cccc2Cl)n(C(C)(C)C)n1	0.1	0.1	.	329.9
Cc1ccc(S(=O)(=O)N2CCN(S(C)(=O)=O)C2c2ccccc2)cc1 (stereo not given)	-8.8	0.1	-2.1	795.0
CCOC(=O)c1cc2ccc(OC)c(OC)c2c(=O)s1	116.4*	0.1	.	-5.9
CCn1nc(C)cc1C(=O)N1CCc2c([nH]c3ccccc23)C1c1cc(F)ccc1F (stereo not given)	.	-0.1	.	479.2*
c1ccc(COc2ccc(OCCn3cncn3)cc2)cc1	-4.2	0.3	0.9	252.2*
O=C1OCCN1C(=O)[C@H]1[C@H](c2ccc(Cl)cc2)C(c2cccc(Cl)c2)=NN1c1ccccc1	-12.2	.	-2.3	-3.8
CSc1cccc(NC(=O)c2cc(S(=O)(=O)N3CCCC3)cn2C)c1	-24.0	0.1	-0.2	4.4
Oc1ccccc1/C=N/NC(=S)NCCc1ccccc1	-1.6	-0.1	9.5	0.1
Brc1ccc(-c2nn3c(Cc4ccccc4)nnc3s2)o1	71.8*	0.1	-1.7	-5.5
COc1ccc(NC(=S)NCc2ccccn2)cc1OC	.	0.0	.	4.8
CC(=O)N1c2ccc(S(=O)(=O)NCCC(=O)NCc3ccc(F)cc3)cc2CC1C (stereo not given)	86.5*	-0.1	1.9	-0.7
COc1cccc2cc(-c3csc(CCn4nc(C)cc4C)n3)c(=O)oc12	89.1*	-0.5	0.8	-17.5
CNC[C@@H]1OCCCC[C@@H](C)Oc2ccc(NC(=O)Nc3ccc(F)cc3)cc2C(=O)N([C@H](C)CO)C[C@H]1C	-29.8	.	.	.
COC(=O)c1ccccc1NC(=O)Nc1cccnc1	0.7	-0.2	.	10.0
